From ChEMBL document CHEMBL3124900, “Discovery and early clinical evaluation of BMS-605339, a potent and orally efficacious tripeptidic acylsulfonamide NS3 protease inhibitor for the treatment of hepatitis C virus infection” (J Med Chem, 2014) come the findings set out here.

Series [1] in a line: Whole body plasma clearance in Sprague-Dawley rat at 5 mg/kg, iv by LC/MS/MS analysis. The class given is ADME, organism-based. Also on record: dose 5 mg/kg, route intravenous.
In a further series the test system is Hepatitis C virus. Description: Antiviral activity against Hepatitis C virus genotype 1b Con1 after 4 days by cell-based replicon assay. To be noted: isolate Con1, 96 h. The class given is functional, organism-based, Hepacivirus hominis.
A short description of series [2]: AUC in Sprague-Dawley rat at 15 mg/kg, po administered via gavage by LC/MS/MS analysis. The class given is ADME, organism-based. Also on record: dose 15 mg/kg, route oral. To be noted: plasma.
Series [3] can be described thus: Oral bioavailability in Sprague-Dawley rat at 15 mg/kg administered via gavage by LC/MS/MS analysis. The class given is ADME, organism-based. To be noted: in vivo.
Series [4] in a line: Inhibition of Hepatitis C virus genotype 1a H77 recombinant NS3/4A protease expressed in Escherichia coli BL21 (DE3) cell using Ac-Asp-Glu-Asp(EDANS)-Glu-Glu-Abu[C(O)-O]-Ala-Ser-Lys(DABCYL)-NH2 as substrate by FRET assay. Also on record: species or system Hepatitis C virus (isolate H77).
The nature of series [5]: Cytotoxicity against human HuH7 cells. The class given is cell-based. To be noted: Huh-7 cells.
The nature of series [6]: Apparent terminal half life in Sprague-Dawley rat at 5 mg/kg, iv by LC/MS/MS analysis. Also on record: dose 5 mg/kg, route intravenous. The class given is ADME, organism-based. To be noted: in vivo, read-out: betat1/2(app) (converted).
The nature of series [7]: Drug uptake in iv dosed Sprague-Dawley rat liver measured after 24 hrs by LC/MS/MS analysis. To be noted: read-out: Drug uptake. The class given is ADME, organism-based.
The test system of another series is Liver. Description: Drug uptake in intraduodenally dosed Sprague-Dawley rat liver measured per gm of tissue over 4 hrs by LC/MS/MS analysis. The class given is ADME, organism-based. To be noted: in vivo, other. Summed up: (§1)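 Abbreviated rat screen: surgically prepared rats were dosed intraduodenally. Plasma was sampled over 4 h, and liver was collected at the 4 h end point. Plasma was precipitated with two volumes of ACN plus internal standard. Liver was weighed and homogenized in 2 volumes of 20% Hanks buffered salt solution/80% ACN. Both were quantified by LC/MS/MS.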

Series [8] is described as follows: Drug uptake in Sprague-Dawley rat liver at 15 mg/kg, po administered via gavage measured after 24 hrs by LC/MS/MS analysis. To be noted: read-out: Drug uptake. Also on record: dose 15 mg/kg, route oral. The class given is ADME, organism-based. An outline of the steps: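 Rats were dosed orally at 15 mg/kg, and liver and plasma were collected 24 h post-dose. Plasma was treated with two volumes of ACN containing internal standard. Tissue was homogenized in 2 volumes of 20% HBSS/80% ACN. Analysis was by LC/MS/MS on a C18 column at 60 °C, using an ammonium formate/formic acid water–methanol gradient, SRM detection and a 5 nM LLQ.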

Series [9] can be described thus: AUC in intraduodenally dosed Sprague-Dawley rat plasma measured over 4 hrs by LC/MS/MS analysis. The class given is ADME, organism-based. Also on record: time < 4 hr, route intraduodenal. To be noted: Sprague-Dawley, plasma. An outline of the steps:
as §1

As usually defined, the clearance is a measure of how efficiently the substance is removed, as volume per time. High values mean a high capacity for elimination, low ones a low capacity for elimination. As usually defined, the EC50 is the concentration at which the effect is half-maximal. A higher EC50 goes with lower potency in that assay. The AUC is the area under the concentration-time curve, a measure of exposure. A high value points to high exposure. For orientation: bioavailability means dose-corrected exposure relative to a reference, in per cent. For orientation: IC50 means the concentration that gives 50% inhibition. As usually defined, the CC50 is the concentration that lowers cell viability or growth by half. The low end stands for greater toxicity to the cells, the high end for lower toxicity to the cells. As to `C=C[C@@H]1C[C@]1(NC(=O)[C@@H]1C[C@@H](Oc2nccc3cc(OC)ccc23)CN1C(=O)[C@@H](NC(=O)O[C@H]1CCOC1)C(C)(C)C)C(=O)NS(=O)(=O)C1CC1`, the clearance in series [1] is 49 mL/min/kg. The EC50 with Hepatitis C virus turned out to be 70 nM. The compound further gave an AUC in series [2] of 0.13 µM·h. The bioavailability in series [3] came out at 3%. In addition, the IC50 in series [4] was 9 nM. For the same compound, the CC50 in series [5] is over 100000 nM. Besides, in series [6], the half-life is 0.67 h.

In the case of `C=C[C@@H]1C[C@]1(NC(=O)[C@@H]1C[C@@H](Oc2ncc(OC)c3ccccc23)CN1C(=O)[C@@H](NC(=O)OC(C)(C)C)C(C)(C)C)C(=O)NS(=O)(=O)C1CC1`, in [1], the clearance came out at 182 mL/min/kg. Also, the 50% effective concentration (EC50) with Hepatitis C virus came out at 19 nM. Besides, the concentration at 24 h in series [7] is 8 µM; in [8], 4.2 µM. The compound also registered a Drug uptake with Liver of 232200 ng. The same compound registered an AUC in series [2] of 0.37 µM·h. Further, the IC50 in [4] came out at 2 nM. In addition, it took 76000 nM to reach half-maximal cytotoxicity in [5] (CC50). This compound also registered an AUC at 4 h in [9] of 0.28 µM·h. Moreover, the half-life in series [6] is 9.8 h.

`C=C[C@@H]1C[C@]1(NC(=O)[C@@H]1C[C@@H](Oc2nccc3c(Cl)cccc23)CN1C(=O)[C@@H](NC(=O)OC(C)(C)C)C(C)(C)C)C(=O)NS(=O)(=O)C1CC1` came in with a clearance in [1] of 7 mL/min/kg. The EC50 in the series with Hepatitis C virus came to 25 nM. The compound further had a Drug uptake in the series on Liver of 36160 ng. The compound further showed an AUC in series [2] of 2.08 µM·h. Besides, the bioavailability in series [3] amounted to 6%. Moreover, in series [4], the IC50 was 1 nM. Half-maximal cytotoxicity in series [5] (CC50) was put at 38000 nM. The same compound showed an area under the curve (AUC) at 4 h in series [9] of 5.5 µM·h. Moreover, in [6], the half-life is 6.6 h.

On to `C=C[C@@H]1C[C@]1(NC(=O)[C@@H]1C[C@@H](Oc2nccc3c(OC)cccc23)CN1C(=O)[C@@H](NC(=O)OC(C)(C)C)C(C)(C)C)C(=O)NS(=O)(=O)C1CC1`, for which the clearance in [1] is 6 mL/min/kg. Moreover, the midpoint of the response in the series on Hepatitis C virus, the EC50, lay at 25 nM. The Drug uptake in the series with Liver is on record as 51260 ng. In [2], this compound displayed an AUC of 3.74 µM·h. Moreover, in series [3], the bioavailability came to 9%. Besides, the IC50 in series [4] was found to be 1 nM. In series [5], the cytotoxic concentration (CC50) is over 100000 nM. Further, in series [9], the AUC at 4 h came out at 2.36 µM·h. The half-life in series [6] is 2.2 h.
